# High-throughput results deposited in PubChem BioAssay by several laboratories.
# Hep lipid drop = inhibitors of hepatocyte lipid droplet formation, primary screen, imaging, high-throughput imaging, BODIPY stain | AML12 mouse hepatocytes, oleate lipid droplets | inhibition, % at 6.5 µM | hit rate 0.4% among 240,000 | AID 1656, 2009;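 active means lipid droplet intensity inhibited by at least 50%, with more than 500 cells counted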
#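 Material – AML12 mouse liver cells · Also added – oleate loading, 100 µM · Compound dosing – 6.5 µM single-point dosing · Times – overnight treatment with compound plus oleate · Measured by – fluorescence imaging, 20x objective, two fields per well · Read-out – percent inhibition of filter-corrected integrated lipid droplet intensity per well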
# STK33 inh = inhibitors of purified STK33 kinase, primary screen, biochemical, ADP-Glo luminescence, homogeneous, cell-free; Serine/threonine-protein kinase 33 (Homo sapiens), Q9BYT3; MBP phosphorylation; inhibition, % at 10 µM; hit rate 0.073% among 320,000; AID 2661, 2010;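 active means inhibition at or above 25%, using the most active replicate where run in duplicate; inactive means inhibition below 25%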
# GSK3 alpha inh = blockers of GSK3A enzyme activity – biochemical, luminescence, cell-free homogeneous, HTS, primary screen. inhibition, % at 10 µM. hit rate 0.1% among 320,000. GSK-3 alpha kinase, ADP-Glo luminescence, 60 min. Glycogen synthase kinase-3 alpha (Homo sapiens), P49840;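 active means more than half of replicates show inhibition above 20%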;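 further: GST-tagged GSK-3 alpha with peptide substrate and 25 µM ATP; 0% = DMSO neutral wells and 100% = GW8510 positive control wells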
# Target sequence (P49840 whole entry, looked up): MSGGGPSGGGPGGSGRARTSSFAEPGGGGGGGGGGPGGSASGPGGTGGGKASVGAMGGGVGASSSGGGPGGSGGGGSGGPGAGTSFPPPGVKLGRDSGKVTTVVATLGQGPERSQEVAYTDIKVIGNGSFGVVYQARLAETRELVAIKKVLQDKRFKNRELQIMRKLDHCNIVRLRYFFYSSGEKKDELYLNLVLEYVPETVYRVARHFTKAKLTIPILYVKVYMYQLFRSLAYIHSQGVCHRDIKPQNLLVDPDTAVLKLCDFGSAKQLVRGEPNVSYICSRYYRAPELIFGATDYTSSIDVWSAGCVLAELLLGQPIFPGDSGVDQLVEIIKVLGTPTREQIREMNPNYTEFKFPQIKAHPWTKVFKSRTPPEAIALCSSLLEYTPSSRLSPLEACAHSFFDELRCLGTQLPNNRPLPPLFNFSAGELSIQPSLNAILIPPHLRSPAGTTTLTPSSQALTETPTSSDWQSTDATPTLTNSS
# GSK3B inh = human GSK3beta kinase inhibitors, primary screen, biochemical, cell-free homogeneous, HTS; GST-GSK3beta kinase, ADP-Glo luminescence, 60 min; hits give low values; activity score (negative = inhibition), % at 10 µM; hit rate 0.038% among 300,000; AID 2097, 2009;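 active means more than half of replicate wells score below -50%, meaning over 50% inhibition versus plate controls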;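 further: 0% = median DMSO wells and -100% = median GW8510 positive control wells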
#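 Assay system: GST-fused GSK3beta enzyme, cell-free / Medium: Tris pH 7.5 buffer with MgCl2, DTT, BSA, heparin / Also added: peptide substrate plus 25 µM ATP (final) / Compound: 10 µM single point / Timing: kinase reaction with compound 60 min at room temperature / Detection: ADP-Glo luminescence / Benchmarks: DMSO neutral wells and GW8510 at 20 µM as positive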
# H9c2 TAG inh = inhibitors of triacylglycerol accumulation, primary screen, cell-based, uHTS, fluorescence, H9c2. hit rate 0.66% among 230,000. inhibition, % at 12.5 µM. AID 651582, 2012. H9c2 cells, Nile Red lipid (TAG) fluorescence; cells loaded with 200 µM oleic acid;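 active means pattern-corrected inhibition of lipid staining of at least 50% with the nuclear-stain viability signal not falling by more than 50%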;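 further: 0% = DMSO wells and 100% = triacsin C control wells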
# LANA-H2B inh = blockers of LANA interaction with H2A/H2B – biochemical, FP readout, HTS, primary screen | Protein LANA1 (Human herpesvirus 8 type P (isolate GK18)), Q9QR71 | inhibition, % (test concentration not listed) | hit rate 0.6% among 320,000 | cell-free LANA-H2A/H2B peptide, fluorescence polarization; in the data active means inhibition mostly above about 10%, no sharp cut-off; inactive means mostly below about 6.7%
# Hep lipid conf = hepatocyte lipid droplet accumulation inhibitors, confirmation, imaging, AML12 mouse hepatocytes, single concentration, high-content; inhibition, % at 5.2 µM; hit rate 65% among 870; BODIPY lipid droplet imaging; droplets induced with 100 µM oleic acid; shares compounds with Hep lipid drop;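 active means inhibition of lipid droplet metric at least 50%, with more than 300 cells in each of four replicates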;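 further: plate controls were DMSO with oleic acid for no effect and 5 µM Triacsin-C for full effect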
# AML12 cytotox = AML12 hepatocyte cytotoxicity, counter-screen for hepatic lipid droplet formation project, imaging, DAPI nuclear morphology imaging; shares compounds with Hep lipid drop; z-score at 5 µM; AID 463200, 2010; AML12 mouse hepatocytes; hits give high values; cells fed 100 µM oleate overnight; hit rate 3% among 870; in the data active means z-score above about 6.3;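 further: compound exposure lasted overnight at 37 °C before fixation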
# AML12 tox conf = AML12 hepatocyte cytotoxicity, confirmation, cytotoxicity control for hepatic lipid droplet formation project, cell-based, single concentration. shares compounds with Hep lipid drop. AML12 mouse hepatocyte viability, ATP luminescence; cells loaded with 100 µM oleic acid. cytotoxicity, % at 50 µM. 530 tested, under 10 active. AID 463219, 2010;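 active means cytotoxicity above 50% in each of four replicates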;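 further: compound exposure lasted overnight at 37 °C before the ATP read; 0% = DMSO-treated cells and 100% = wells with no cells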
# * marks the source's active call; other numbers are inactive results; x = no result shown. Sampled rows, rich in hits. Any-hit rate of the full collection: about 1.3%.
SMILES,Hep lipid drop,STK33 inh,GSK3 alpha inh,GSK3B inh,H9c2 TAG inh,LANA-H2B inh,Hep lipid conf,AML12 cytotox,AML12 tox conf
O=C(C[C@H]1C[C@H](C(=O)N2CCCCC2)[C@@]2(CCc3ccccc3)c3[nH]c4cc(-c5ccco5)ccc4c3CCN2C1=O)NCc1ccco1,x,x,x,x,36.7,x,x,x,x
Cc1ccc(NC(=O)CCCc2c[nH]c3ccccc23)nc1,82.6*,-0.3,-3.1,1.8,-10.7,0.7,-3.3,0.537,x
Cc1ccc(C(=O)NCCc2nc3ccccc3[nH]2)cc1[N+](=O)[O-],82.4*,-2.1,-0.6,-1.3,x,1.8,94.2*,-0.0736,18.1
Cc1ccc(NC(=O)C2CCCN(S(=O)(=O)c3c(C)noc3/C=C/N(C)C)C2)cc1F (centres undefined),56.9*,-0.4,5.8,x,x,0.0,76.8*,-0.685,8.1
Cn1c(NC(=O)CCC2CCCCC2)cc(=O)n(C)c1=O,x,-1.6,-3.1,-2.4,5.5,2.6,x,x,x
O=C(CNS(=O)(=O)c1ccc(Cl)cc1)NNC(=O)c1cccnc1,6.2,-2.2,-0.4,-2.7,-6.6,7.2,x,x,x
O=C(O)c1ccc(/C=N/NC(=O)C(O)(c2ccccc2)c2ccccc2)cc1,0.6,0.2,-0.4,-0.9,5.6,8.0,x,x,x
O=C(CSc1nc2ccccc2s1)N1N=C(c2cccs2)CC1c1ccc(F)cc1 (centres undefined),-10.5,-1.1,-3.0,-6.0,x,2.9,x,x,x
CCOc1ccccc1Nc1nnc(SCC(=O)Nc2nc(-c3ccc(OC)cc3)cs2)s1,91.1*,0.0,0.1,-1.1,35.5,-1.3,104.0*,0.275,6.0
CN(C)CCCn1c(=S)[nH]c2ccccc2c1=O,-5.7,-0.1,0.7,1.9,-5.8,1.7,x,x,x
Cc1ccc(CNC(=O)c2ccc(N3CCC4(CC3)CC(c3ccccc3)=NO4)c(N)c2)cc1,52.2*,-1.1,-4.8,-4.6,23.9,-1.7,89.5*,-0.924,19.6
CCOCCCNC(=S)NCCCNc1nc2ccc(C)cc2cc1C#N,-1.8,0.9,1.8,0.9,x,-2.2,x,x,x
O=C(NCCc1nc2ccccc2[nH]1)c1ccc(Br)o1,51.2*,-3.1,-0.6,x,x,-11.9,62.5*,-0.118,5.8
O=[N+]([O-])c1ccc(N2CCN(S(=O)(=O)c3ccccc3[N+](=O)[O-])CC2)cc1NCc1cccnc1,0.9,0.9,-1.6,3.9,x,2.7,x,x,x
COc1ccc(S(=O)(=O)N(c2onc(C)c2Cl)S(=O)(=O)c2ccc(OC)cc2)cc1,59.6*,-0.1,-2.9,1.9,-3.7,0.4,36.6,-1.18,x
COc1ccccc1CNS(=O)(=O)c1ccc2c(c1)CC(C)N2C(=O)C1CC1 (centres undefined),79.4*,-2.1,-0.7,-1.5,x,-7.0,106.0*,-1.11,17.9
Cc1ccc(CNC(=O)CCCc2c[nH]c3ccccc23)cc1,71.2*,-1.0,-3.1,2.9,x,0.1,74.2*,0.0414,7.9
Nc1nc(-c2ccccc2)c(-c2ccccc2)s1,x,-1.7,0.4,-4.6,7.1,5.4,x,x,x
COC(=O)c1ccc(NS(=O)(=O)c2ccc3c(c2)n(C)c(=O)n3C)cc1,53.1*,-1.1,-0.9,-0.6,-9.9,1.1,15.7,0.164,x
Oc1ccc(CCNc2c3ccccc3nc3ccccc23)cc1O,-3.1,-0.5,8.9,-1.1,x,14.0*,x,x,x
